{"data": "Measurements of several laboratories", "PIK3CA E542K": "Phosphatidylinositol 4,5-bisphosphate 3-kinase catalytic subunit alpha isoform (PIK3CA, Homo sapiens, UniProt P42336, E542K)", "PIK3CA H1047L": "Phosphatidylinositol 4,5-bisphosphate 3-kinase catalytic subunit alpha isoform (PIK3CA, Homo sapiens, UniProt P42336, H1047L)", "PIK3CA": "Phosphatidylinositol 4,5-bisphosphate 3-kinase catalytic subunit alpha isoform (PIK3CA, Homo sapiens, UniProt P42336)", "PIK3CA I800L": "Phosphatidylinositol 4,5-bisphosphate 3-kinase catalytic subunit alpha isoform (PIK3CA, Homo sapiens, UniProt P42336, I800L)", "PIK3CA H1047Y": "Phosphatidylinositol 4,5-bisphosphate 3-kinase catalytic subunit alpha isoform (PIK3CA, Homo sapiens, UniProt P42336, H1047Y)", "PIK3CA E545A": "Phosphatidylinositol 4,5-bisphosphate 3-kinase catalytic subunit alpha isoform (PIK3CA, Homo sapiens, UniProt P42336, E545A)", "PIK3CA Q546K": "Phosphatidylinositol 4,5-bisphosphate 3-kinase catalytic subunit alpha isoform (PIK3CA, Homo sapiens, UniProt P42336, Q546K)", "note": "Lines come from different studies, so protocols differ."}
{"SMILES": "O=C(NCCCN1CCOCC1)c1ccc(Nc2ncc(Cl)c(-c3ccc(Cl)s3)n2)cc1", "target": "PIK3CA E542K", "assay": "binding, competition with immobilised ligand", "conditions": "1 µM", "remaining binding": "100%"}
{"SMILES": "COc1cnc(Nc2cccc(S(N)(=O)=O)c2)nc1N1CCN(c2ccccc2)CC1", "target": "PIK3CA H1047L", "assay": "binding, competition with immobilised ligand", "conditions": "1 µM", "remaining binding": "81%"}
{"SMILES": "O=c1nc(-c2ccccn2)sc2ccccc12", "target": "Phosphatidylinositol 4,5-bisphosphate 3-kinase catalytic subunit alpha isoform (PIK3CA, Homo sapiens, UniProt P42336, M1043I)", "assay": "cell-free assay, competition with immobilised ligand", "conditions": "1 µM", "remaining binding": "100%"}
{"SMILES": "CN(c1nccc(-c2cnn3ncccc23)n1)C1CC1", "target": "PIK3CA E542K", "assay": "binding", "conditions": "1 µM", "remaining binding": "56%"}
{"SMILES": "O=C(Nc1cccnn1)N1CC(C/C=C/c2cncc(Oc3ccc(C(F)(F)F)cn3)n2)C1", "target": "Phosphatidylinositol 4,5-bisphosphate 3-kinase catalytic subunit alpha isoform (PIK3CA, Homo sapiens, UniProt P42336, C420R)", "assay": "cell-free assay, competition with immobilised ligand", "conditions": "1 µM", "remaining binding": "66%"}
{"SMILES": "Nc1ncc2c(n1)-c1c([nH]c3ccc(C#CC4CC4)cc13)CCCC2", "target": "PIK3CA", "assay": "binding, competition with immobilised ligand", "conditions": "1 µM", "remaining binding": "90%"}
{"SMILES": "c1cnn2ncc(-c3ccnc(N4CCC45COC5)n3)c2c1", "target": "PIK3CA H1047L", "assay": "binding", "conditions": "1 µM", "remaining binding": "62%"}
{"SMILES": "CN(C)C(=O)Cn1cc(-c2nc([C@@](C)(c3ccc(-c4cnc(N)nc4)cc3)C3CC3)no2)cn1", "target": "PIK3CA E542K", "assay": "cell-free assay, competition with immobilised ligand", "conditions": "1 µM", "remaining binding": "79%"}
{"SMILES": "O=C(NCC1CCOCC1)c1n[nH]cc1NC(=O)c1c(F)cccc1F", "target": "PIK3CA H1047L", "assay": "binding, competition with immobilised ligand", "conditions": "1 µM", "remaining binding": "74%"}
{"SMILES": "C[C@@H](c1ccc(-n2cnc3c(N)ncnc32)cc1)N1CCc2nn(C)c(Cc3ccccc3)c2C1=O", "target": "PIK3CA", "assay": "binding, competition with immobilised ligand", "conditions": "0.1 µM", "remaining binding": "82%"}
{"SMILES": "O=C(Nc1c[nH]nc1C(=O)NC1CCNCC1)c1cc(F)cc(F)c1", "target": "PIK3CA H1047L", "assay": "binding, competition with immobilised ligand", "conditions": "1 µM", "remaining binding": "87%"}
{"SMILES": "NS(=O)(=O)c1cc(NC(=O)C2(c3ccccc3Cl)CC2)ccc1Oc1cccc(Cl)c1", "target": "PIK3CA I800L", "assay": "cell-free assay, competition with immobilised ligand", "conditions": "1 µM", "remaining binding": "100%"}
{"SMILES": "F[C@@H]1CCN(c2nccc(-c3cnn4ncccc34)n2)C1", "target": "PIK3CA H1047Y", "assay": "binding", "conditions": "1 µM", "remaining binding": "81%"}
{"SMILES": "O=C(Nc1cnc(Oc2ccc(F)cc2)nc1)N1CCc2ncccc2[C@@H]1c1ccc(F)cc1", "target": "PIK3CA H1047Y", "assay": "cell-free assay, competition with immobilised ligand", "conditions": "1 µM", "remaining binding": "100%"}
{"SMILES": "CN(C)c1nccc(-c2cnc3ncccn23)n1", "target": "PIK3CA", "assay": "binding", "conditions": "1 µM", "remaining binding": "71%"}
{"SMILES": "O=C(NCCCN1CCOCC1)c1ccc(Nc2nccc(-c3cc4ccccc4s3)n2)cc1", "target": "PIK3CA I800L", "assay": "binding, competition with immobilised ligand", "conditions": "1 µM", "remaining binding": "13%"}
{"SMILES": "Cc1cnn2ncc(-c3ccnc(N(C)C)n3)c2c1", "target": "PIK3CA H1047Y", "assay": "binding", "conditions": "1 µM", "remaining binding": "98%"}
{"SMILES": "O=C(c1ccc(Nc2ncc(Cl)c(-c3ccc(Cl)s3)n2)cc1)N1CCC(N2CCCC2)CC1", "target": "PIK3CA H1047Y", "assay": "binding, competition with immobilised ligand", "conditions": "1 µM", "remaining binding": "100%"}
{"SMILES": "CN(C)c1ncc(F)c(-c2cnn3ncccc23)n1", "target": "PIK3CA E545A", "assay": "binding", "conditions": "1 µM", "remaining binding": "59%"}
{"SMILES": "O=C(NCc1ncc(C(F)(F)F)cc1Cl)c1ccc2c(c1)C1(CCS(=O)(=O)CC1)[C@@H](C1CC1)N2S(=O)(=O)c1ccc(F)cc1", "target": "PIK3CA Q546K", "assay": "cell-free assay, competition with immobilised ligand", "conditions": "1 µM", "remaining binding": "72%"}
{"SMILES": "N[C@@H]1CCN(c2nccc(-c3cnn4ncccc34)n2)C1", "target": "PIK3CA", "assay": "binding", "conditions": "1 µM", "remaining binding": "100%"}
{"SMILES": "C[C@@]1(Cc2ccc(C#N)cc2)C(=O)N(c2cc(Cl)cc(Cl)c2)c2ncc(C(=O)NC3(c4nc(C5CCC5)no4)CC3)n21", "target": "PIK3CA E545A", "assay": "cell-free assay, competition with immobilised ligand", "conditions": "1 µM", "remaining binding": "100%"}
{"SMILES": "CNC(=O)[C@@H]1CC[C@@H](n2c(-c3ccc4cnccc4c3)nc3ccc(C(=O)NCc4cccc(C(N)=O)c4)cc32)C1", "target": "Phosphatidylinositol 4,5-bisphosphate 3-kinase catalytic subunit alpha isoform (PIK3CA, Homo sapiens, UniProt P42336, E545K)", "assay": "binding, competition with immobilised ligand", "conditions": "1 µM", "remaining binding": "84%"}
{"SMILES": "CCN1CCN(Cc2ccc(C(=O)Nc3ccc(C)c(Oc4ccc5c(c4)CC(=O)N5)c3)cc2C(F)(F)F)CC1", "target": "PIK3CA Q546K", "assay": "binding, competition with immobilised ligand", "conditions": "1 µM", "remaining binding": "100%"}
{"SMILES": "COc1cccc(CNC(=O)c2nc3scc(COCc4ccc(C(=O)O)cc4)c3c(=O)[nH]2)c1", "target": "PIK3CA I800L", "assay": "cell-free assay, competition with immobilised ligand", "conditions": "1 µM", "remaining binding": "77.2%"}
